Test results from ChEMBL document CHEMBL1129408, “Development of novel, potent, and selective dopamine reuptake inhibitors through alteration of the piperazine ring of 1-[2-(diphenylmethoxy)ethyl]-and 1-[2-[bis(4-fluorophenyl)methoxy]ethyl]-4-(3-phenylpropyl)piperazines (GBR 12935 and GBR 12909)” (J Med Chem, 1996).

Key:
[1] = target: T1, Sodium-dependent dopamine transporter (Rattus norvegicus, UniProt P23977); assay: Binding affinity against dopamine transporter using radioligand as [3H]GBR 12935
Summary of the method: (§1)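 DAT binding by displacement of 2 nM [3H]GBR 12935 or 0.01 nM [125I]RTI 55. Drugs were in 55.2 mM sodium phosphate buffer, pH 7.4, with 1 mg/mL BSA; radioligand was in the same buffer with chymostatin, leupeptin, EDTA and EGTA. Incubated in triplicate for 18-24 h at 4 °C to equilibrium, then filtered over polyethylenimine-presoaked GF/B filters. IC50 derived.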

[2] = target: T1, Sodium-dependent dopamine transporter; assay: Inhibition of dopamine DA reuptake
Summary of the method: (§2)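 Uptake into synaptosomes in Krebs-phosphate buffer, pH 7.4, with ascorbic acid 1 mg/mL and pargyline 50 µM. Final tracer was 5 nM [3H]DA or 2 nM [3H]5HT. Incubated at 25 °C for 15 min (DA) or 30 min (5HT), then filtered and filter tritium counted. IC50 derived.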

[3] = target: Sodium-dependent serotonin transporter (Rattus norvegicus, UniProt P31652); assay: Inhibition of [3H]5-HT reuptake at rat serotonin transporter; summary of the method: as §2
[4] = target: Monoamine transporters; serotonin & dopamine (Rattus norvegicus) (UniProt P31652+P23977); assay: Ratio of binding affinities of Serotonin transporter vs Dopamine transporter reuptake; format: protein assay
Summary of the method: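 Ratio is the IC50 for [3H]5HT reuptake over the IC50 for [3H]DA reuptake. Both were measured in synaptosomes at 25 °C: 2 nM [3H]5HT for 30 min and 5 nM [3H]DA for 15 min, in Krebs-phosphate buffer, pH 7.4, with pargyline and ascorbic acid.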

[5] = target: T1, Sodium-dependent dopamine transporter; assay: Binding against Dopamine transporter using radioligand as [3H]GBR 12935
[6] = target: T1, Sodium-dependent dopamine transporter; assay: Compound was tested for binding against Dopamine transporter using radioligand as […]
[7] = Ratio of receptor binding affinities of [3H]5-HT vs [125I]-RTI 55 uptake
[8] = target: T1, Sodium-dependent dopamine transporter; assay: Compound was tested for binding affinity against dopamine transporter using radioligand as [3H]-RTI 55; summary of the method: as §1

Sequence of Sodium-dependent serotonin transporter (P31652 whole entry): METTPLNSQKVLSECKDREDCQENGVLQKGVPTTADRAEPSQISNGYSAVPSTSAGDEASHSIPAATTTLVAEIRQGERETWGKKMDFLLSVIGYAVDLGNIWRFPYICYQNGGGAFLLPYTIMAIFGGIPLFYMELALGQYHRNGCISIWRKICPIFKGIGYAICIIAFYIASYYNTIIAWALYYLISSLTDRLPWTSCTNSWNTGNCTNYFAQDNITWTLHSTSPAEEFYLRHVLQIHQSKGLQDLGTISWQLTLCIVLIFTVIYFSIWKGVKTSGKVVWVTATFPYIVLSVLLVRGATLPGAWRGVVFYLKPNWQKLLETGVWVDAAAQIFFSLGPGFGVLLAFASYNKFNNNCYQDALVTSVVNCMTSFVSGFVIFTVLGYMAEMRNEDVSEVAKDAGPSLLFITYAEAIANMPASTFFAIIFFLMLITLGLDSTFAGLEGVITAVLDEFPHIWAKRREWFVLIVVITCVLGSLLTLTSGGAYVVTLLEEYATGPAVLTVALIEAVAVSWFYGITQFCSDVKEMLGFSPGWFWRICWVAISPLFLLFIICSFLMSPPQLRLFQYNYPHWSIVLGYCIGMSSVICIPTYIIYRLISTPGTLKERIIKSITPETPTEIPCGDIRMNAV
T1 sequence (P23977 whole entry): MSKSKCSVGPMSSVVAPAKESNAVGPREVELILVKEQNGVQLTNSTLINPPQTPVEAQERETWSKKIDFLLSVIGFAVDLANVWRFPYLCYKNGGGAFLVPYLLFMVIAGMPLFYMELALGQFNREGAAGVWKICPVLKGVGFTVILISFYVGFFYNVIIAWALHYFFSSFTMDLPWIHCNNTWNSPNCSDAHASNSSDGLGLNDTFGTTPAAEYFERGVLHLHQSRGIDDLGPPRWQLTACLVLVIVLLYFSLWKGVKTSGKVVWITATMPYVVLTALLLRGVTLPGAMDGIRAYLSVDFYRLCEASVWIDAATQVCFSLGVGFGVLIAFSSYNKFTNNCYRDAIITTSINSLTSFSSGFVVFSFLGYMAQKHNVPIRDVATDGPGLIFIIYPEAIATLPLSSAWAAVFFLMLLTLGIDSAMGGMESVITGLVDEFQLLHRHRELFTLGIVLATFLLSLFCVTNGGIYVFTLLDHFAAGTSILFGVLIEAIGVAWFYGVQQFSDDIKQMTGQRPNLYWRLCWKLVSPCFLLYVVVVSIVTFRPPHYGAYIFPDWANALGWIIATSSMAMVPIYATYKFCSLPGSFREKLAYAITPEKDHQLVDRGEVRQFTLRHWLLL
Sequence of Monoamine transporters; serotonin & dopamine (Rattus norvegicus) (P23977 whole entry, looked up): as the sequence (P23977 whole entry) above
Sequence of Monoamine transporters; serotonin & dopamine (Rattus norvegicus) (P31652 whole entry, looked up): as the sequence (P31652 whole entry) above

Row | Structure (SMILES) | IC50 [1] [nM] | IC50 [2] [nM] | IC50 [3] [nM] | Ratio [4] | IC50 [5] [nM] | IC50 [6] [nM] | Ratio [7] | IC50 [8] [nM]
1 | C[C@@H]1CN(CCOC(c2ccccc2)c2ccccc2)[C@@H](C)CN1 | 1000 | 138 | 25300 | 183 | – | – | – | –
2 | c1ccc(CCCNC[C@@H]2CCCN2CCOC(c2ccccc2)c2ccccc2)cc1 | 5.1 | 0.7 | 986 | 1410 | – | – | – | –
3 | c1ccc(CCCNC2CCCCN(CCOC(c3ccccc3)c3ccccc3)C2)cc1 (centres undefined) | 20 | 9.3 | 1480 | 159 | – | – | – | –
4 | Fc1ccc(C(OCCN2CCCNCC2)c2ccc(F)cc2)cc1 | 143 | 17 | 2080 | 122 | – | – | – | –
5 | Fc1ccc(C(OCCN2CCCN(C/C=C/c3ccccc3)CC2)c2ccc(F)cc2)cc1 | – | 3.4 | 234 | 69 | 2.6 | – | – | –
6 | Fc1ccc(C(OCCN2CCNCC2)c2ccc(F)cc2)cc1 | – | 71 | 1400 | 0.7 | 104 | – | – | –
7 | c1ccc(C(OCCN2CCN(CCOC(c3ccccc3)c3ccccc3)CC2)c2ccccc2)cc1 | – | 12 | 1710 | 1.3 | 9.3 | 1.6 | 7.5 | –
8 | c1ccc(C(OCCN2CCCNCC2)c2ccccc2)cc1 | 1360 | 651 | 14300 | 22 | – | – | – | –
9 | C[C@@H]1CN(CCOC(c2ccc(F)cc2)c2ccc(F)cc2)[C@@H](C)CN1CCCc1ccccc1 | – | 15 | 459 | 31 | 40 | – | – | –
10 | C[C@@H]1CN(CCOC(c2ccc(F)cc2)c2ccc(F)cc2)[C@@H](C)CN1CCOC(c1ccc(F)cc1)c1ccc(F)cc1 | 36 | 86 | 4240 | 2.4 | – | – | – | –
11 | c1ccc(CCCNC[C@H]2CCCN2CCOC(c2ccccc2)c2ccccc2)cc1 | 747 | 127 | 3210 | 25 | – | – | – | –
12 | NCCCCNCCOC(c1ccccc1)c1ccccc1 | 9780 | – | 6830 | – | – | – | – | –
13 | c1ccc(CCCN2CCCCN(CCOC(c3ccccc3)c3ccccc3)CC2)cc1 | 864 | 93 | 1590 | 17 | – | – | – | –
14 | Fc1ccc(C(OCCN2CCN(CCOC(c3ccc(F)cc3)c3ccc(F)cc3)CC2)c2ccc(F)cc2)cc1 | – | 40 | 278 | 5.5 | 7.3 | 1.1 | 36.4 | –
15 | CN(CCCc1ccccc1)CCN(C)CCOC(c1ccccc1)c1ccccc1 | 27 | – | 2450 | – | – | – | – | –
16 | C[C@@H]1CN(CCOC(c2ccc(F)cc2)c2ccc(F)cc2)[C@@H](C)CN1 | 106 | 30 | 8940 | 298 | – | – | – | 44
17 | c1ccc(C(OCCN2CCNCC2)c2ccccc2)cc1 | 110 | 124 | 9570 | 1.1 | – | – | – | –
18 | CC(C)(CN)CNCCOC(c1ccccc1)c1ccccc1 | 1460 | 453 | > 10000 | – | – | – | – | –

Row | Structure (SMILES) | IC50 [1] [nM] | IC50 [2] [nM] | IC50 [3] [nM] | Ratio [4] | IC50 [5] [nM] | IC50 [6] [nM] | Ratio [7] | IC50 [8] [nM]
19 | C[C@@H]1CN(CCOC(c2ccccc2)c2ccccc2)[C@@H](C)CN1CCOC(c1ccccc1)c1ccccc1 | 33 | 35 | 6220 | 1.1 | – | – | – | –
20 | C(=C\c1ccccc1)/CN1CCCN(CCOC(c2ccccc2)c2ccccc2)CC1 | 8.6 | 0.6 | 503 | 838 | – | – | – | –
21 | C[C@@H]1CN(CCCc2ccccc2)[C@@H](C)CN1 | – | > 30000 | 12200 | – | > 30000 | – | – | –
22 | c1ccc(CCCN2CCN(CCCc3ccccc3)CC2)cc1 | – | 1640 | 1340 | 0.2 | 7760 | – | – | –
23 | C[C@@H]1CN(CCOC(c2ccccc2)c2ccccc2)[C@@H](C)CN1CCCc1ccccc1 | – | – | 1730 | – | 21 | – | – | –
24 | Fc1ccc(C(OCCN2CCCN(CCCc3ccccc3)CC2)c2ccc(F)cc2)cc1 | – | 3.4 | 112 | 33 | 4.4 | – | – | –
25 | C[C@@H]1CN(CCOC(c2ccc(F)cc2)c2ccc(F)cc2)[C@@H](C)CN1C/C=C/c1ccccc1 | – | 28 | 1180 | 42 | 23 | – | – | –
26 | C[C@@H]1CN(CCOC(c2ccccc2)c2ccccc2)[C@@H](C)CN1C/C=C/c1ccccc1 | 103 | 20 | 2680 | 134 | – | – | – | –
27 | c1ccc(CCCN2CCCCC(NCCOC(c3ccccc3)c3ccccc3)C2)cc1 (centres undefined) | 74 | 57 | 2860 | 50 | – | – | – | –
28 | CC1(C)CN(CCCc2ccccc2)CCN(CCOC(c2ccccc2)c2ccccc2)C1 | 286 | 87 | 3150 | 36 | – | – | – | –
29 | C[C@@H]1CN(CCCc2ccccc2)[C@@H](C)CN1CCCc1ccccc1 | 9940 | 1330 | 2530 | 0.1 | – | – | – | –
30 | Fc1ccc(C(OCCN2CCC[C@H]2CNCCCc2ccccc2)c2ccc(F)cc2)cc1 | – | 29 | 20100 | 693 | 104 | – | – | –
31 | CC(C)(CNCCCc1ccccc1)CNCCOC(c1ccccc1)c1ccccc1 | 169 | 83 | 1890 | 23 | – | – | – | –
32 | c1ccc(CCCN2CCCN(CCOC(c3ccccc3)c3ccccc3)CC2)cc1 | 7.9 | 7.2 | 34100 | 4740 | – | – | – | –
33 | c1ccc(CCCN2CCNCC2)cc1 | – | > 30000 | 361 | – | > 30000 | – | – | –
34 | CNCCN(C)CCOC(c1ccccc1)c1ccccc1 | 834 | 545 | > 10000 | – | – | – | – | –
35 | Oc1cccc(CCCNC[C@@H]2CCCN2CCOC(c2ccccc2)c2ccccc2)c1 | 222 | 31 | 857 | 28 | – | – | – | –
36 | c1ccc(CCCNCCCCNCCOC(c2ccccc2)c2ccccc2)cc1 | – | 35 | 376 | 11 | 80 | – | – | –
